Data as given in ChEMBL document CHEMBL5674869, “The Histone Methyltransferase Inhibitor A-366 Uncovers a Role for G9a/GLP in the Epigenetics of Leukemia” (PLoS One, 2015).
Active and inactive are the calls of the source. No cut-off for these calls is given here.

How the values were obtained:
[1] = Drug level in SCID/beige mouse plasma xenografted with human MV4-11 cells at 30 mg/kg/day via osmotic-mini pump; type: ADME, organism-based; conditions: in vivo
How it was run: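 Tumor-bearing SCID-beige female mice (6–8 wk) with subcutaneous flank MV4;11 xenografts (5 x 10^6 cells in 50% Matrigel, grown to ~200 mm3). Compound given by osmotic mini-pump at 30 mg/kg/day in 98% PEG-400/2% Tween-80. Separate PK/PD arm sacrificed after 2, 7 and 14 days of treatment; plasma and tissues collected and analyzed for drug levels.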

HT-1080 = test: Antiproliferative activity against human HT-1080 cells upto 10 uM after 2 days by Cell-Titer-Glo assay; type: functional, cell-based; conditions: time 2.0 day
How it was run: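 ATCC tumor lines were grown in their recommended media with 10% FBS and STR-authenticated. Cells were exposed to compound for the stated number of days. Viable cells were read by CellTiter-Glo endpoint. Inhibition was the ratio of treated to untreated wells, with cell-free wells set as 100% inhibition. The EC50 was taken from the dose response.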

HL-60 (human) = test: Induction of cell cycle arrest in human HL-60 cells assessed as increase in G1 phase cells after 4 days by propidium iodide staining based flow cytometry; conditions: time 4.0 day

Drug uptake [1]: Active
SMILES: COc1cc2c(cc1OCCCN1CCCC1)N=C(N)C21CCC1
Activity (HT-1080): inactive | Activity (HL-60 (human)): Active
